T cruzi growth-1 – blocks T. cruzi growth in NIH3T3 culture | T. cruzi beta-gal in NIH3T3, GalScreen luminescence, 90 h | inhibition, % at 8.34 µM | 77,000 compounds, 5.9% hits | AID 624255;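 active = mean inhibition above about 93%, with at least 55% of replicates each passing it, limit read from the data, passing the limit was not always enough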
IDH1 R132H inh – blocks human IDH1 R132H reductase activity; diaphorase/resazurin fluorescence, 60 min; inhibition, % at 10 µM; 70,000 compounds, 0.18% hits; in the data active = inhibition above about 34%
GASC1 inh – blocks human GASC-1 (KDM4C) demethylase activity | GST-KDM4C 2-372, H3K9me3 peptide, LANCE TR-FRET | inhibition, % at 12.5 µM | 96,000 compounds, 0.15% hits | AID 720574;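 active = mean replicate inhibition above about 25%, with at least 55% of replicates also reaching it, limit read from the data, passing the limit was not always enough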
Target sequence (Q9H3R0 2-372 limits assumed): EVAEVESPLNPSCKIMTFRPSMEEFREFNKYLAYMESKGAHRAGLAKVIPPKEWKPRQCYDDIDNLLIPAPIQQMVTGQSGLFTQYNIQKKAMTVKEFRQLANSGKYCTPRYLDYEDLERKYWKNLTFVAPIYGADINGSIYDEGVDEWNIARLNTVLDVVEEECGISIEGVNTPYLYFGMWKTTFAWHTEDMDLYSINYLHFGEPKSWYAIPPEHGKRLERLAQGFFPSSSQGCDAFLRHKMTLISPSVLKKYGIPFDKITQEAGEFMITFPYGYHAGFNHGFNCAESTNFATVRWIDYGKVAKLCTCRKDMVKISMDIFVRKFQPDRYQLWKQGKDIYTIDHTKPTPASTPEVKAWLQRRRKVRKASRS
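Material: GST-tagged GASC-1 (JMJD2C) catalytic fragment, aa 2-372. Input: enzyme final amount 10 nM. Medium: HEPES buffer, pH 7.5, plus ascorbate. Reagent: H3K9me3 peptide substrate, Fe(II), 2-oxoglutarate. Doses: single dose. Times: reaction 30 min RT, detection step 1 h RT. Measured by: LANCE TR-FRET. Evaluation: Fall in 671/618 emission ratio as inhibition.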
T cruzi growth-2 – Trypanosoma cruzi proliferation inhibition; AID 651739; shares compounds with T cruzi growth-1; T. cruzi beta-gal in NIH3T3, GalScreen luminescence, 90 h; 5,600 compounds, 72% hits; inhibition, % at 8.35 µM;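 active = mean replicate inhibition above about 95% and at least 55% of replicates individually reaching it, limit read from the data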
T cruzi growth-3 – inhibitors of T. cruzi proliferation; 5,600 compounds, 21% hits; shares compounds with T cruzi growth-1; T. cruzi beta-gal in NIH3T3, GalScreen luminescence, 90 h; inhibition, % at 2.09 µM;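 active = mean inhibition above about 95%, with at least 55% of replicates also reaching it, limit read from the data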
3T3 cytotox – cytotoxicity in mouse NIH/3T3 fibroblasts; shares compounds with T cruzi growth-1; NIH/3T3 viability, CellTiter-Glo ATP luminescence, 90 h; cytotoxicity (signal decrease), % at 8.35 µM; 5,600 compounds, 14% hits;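 active = mean signal decrease across replicates above about 35% based on untreated-well scatter, with enough replicates individually passing, limit read from the data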
3T3 cytotox 2 – cytotoxicity in mouse NIH/3T3 fibroblasts. 5,600 compounds, 56% hits. shares compounds with T cruzi growth-1. inhibition, % at 24.9 µM. NIH/3T3 viability, CellTiter-Glo ATP luminescence, 90 h;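 active = mean loss of cell viability signal at or above a set limit, and enough replicates individually reaching it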
Of the large screens only hits and unclear results are named; the others gave an inactive call (follow-up assays come after a bar, where shown). This excerpt belongs to a sample that is enriched for hits.

O=C(C[C@H]1CC[C@@H]2[C@H](COC[C@H](O)CN2Cc2ccc3c(c2)OCO3)O1)N1CCOCC1	none (no result: IDH1 R132H inh)
Cc1ccc(S(=O)(=O)N(C)C[C@@H]2OCCCC[C@@H](C)Oc3ccc(NS(=O)(=O)c4ccc(Cl)cc4)cc3C(=O)N([C@H](C)CO)C[C@H]2C)cc1	none
C[C@@H]1CN([C@@H](C)CO)C(=O)c2cccc(NC(=O)C3CCOCC3)c2O[C@@H]1CN(C)Cc1ccc(Oc2ccccc2)cc1	none
COc1cccc(S(=O)(=O)Nc2ccc3c(c2)C(=O)N(C)C[C@@H](OC)[C@@H](C)CN(Cc2ccccc2F)[C@@H](C)CO3)c1	none (no result: T cruzi growth-1)
C[C@H]1CN([C@@H](C)CO)S(=O)(=O)c2ccc(C3=CCCCC3)cc2O[C@@H]1CN(C)C(=O)c1ccccc1	none (no result: IDH1 R132H inh)
COC(=O)C[C@@H]1CC[C@H]2[C@@H](COc3ccc(NC(=O)Nc4cccc(C)c4)cc3C(=O)N2C)O1	none (no result: IDH1 R132H inh)
Cc1ccc(-c2ccc3c(c2)O[C@@H](CN(C)Cc2ccccc2)[C@@H](C)CN([C@@H](C)CO)S3(=O)=O)cc1	T cruzi growth-1 124.0 | T cruzi growth-2 95.6 | T cruzi growth-3 107.0 | 3T3 cytotox inactive | 3T3 cytotox 2 103.7
CCCNC(=O)C[C@H]1C[C@H]2c3cc(NC(=O)CN(C)C)ccc3O[C@H]2[C@H](CO)O1	none
COc1ccc(C#Cc2ccc([C@@H]3[C@@H](CO)N4CCCCN(C(=O)c5ccncc5)C[C@H]34)cc2)cc1	T cruzi growth-1 112 (no result: IDH1 R132H inh) | T cruzi growth-2 107 | T cruzi growth-3 inactive | 3T3 cytotox 45 | 3T3 cytotox 2 103
COCC(=O)Nc1ccc2c(c1)C(=O)N(C)[C@@H]1CC[C@@H](CC(=O)NCc3ccccc3Cl)O[C@@H]1CO2	none (no result: IDH1 R132H inh)
CN(C)C(=O)[C@@H]1[C@@H](CO)[C@@H]2Cn3c(ccc(-c4ccccc4)c3=O)[C@@H]2N1Cc1ccccc1F	none (no result: IDH1 R132H inh)
COc1cccc(C(=O)Nc2ccc3c(c2)OC[C@H](C)N(CCc2ccccc2)C[C@H](C)[C@H](OC)CN(C)C3=O)c1	none
C[C@@H]1CCCCO[C@@H](CN(C)CC2CCCCC2)[C@@H](C)CN([C@@H](C)CO)C(=O)c2cc(NC(=O)Nc3ccccc3)ccc2O1	T cruzi growth-1 125 | T cruzi growth-2 104 | T cruzi growth-3 inactive | 3T3 cytotox inactive | 3T3 cytotox 2 103
C[C@H](CO)N1C[C@H](C)[C@@H](CN(C)S(=O)(=O)c2ccccc2)Oc2ncc(/C=C/c3ccccc3)cc2C1=O	T cruzi growth-1 125 | T cruzi growth-2 108 | T cruzi growth-3 inactive | 3T3 cytotox inactive | 3T3 cytotox 2 inactive
O=C([C@H]1N[C@H]2c3ccc(-c4ccccc4F)c(=O)n3C[C@H]2[C@@H]1CO)N1CCCCC1	none (no result: IDH1 R132H inh)
C[C@@H]1CCCCO[C@H](CN(C)C(=O)c2ccncc2)[C@H](C)CN([C@H](C)CO)C(=O)c2cc(NC(=O)c3ccccc3)ccc2O1	T cruzi growth-1 97 (no result: IDH1 R132H inh) | T cruzi growth-2 inactive | T cruzi growth-3 inactive | 3T3 cytotox inactive | 3T3 cytotox 2 inactive
CCN1[C@H](C(=O)NCc2ccncn2)[C@@H](CO)[C@@H]2Cn3c(ccc(-c4ccc(F)cc4)c3=O)[C@@H]21	none (no result: IDH1 R132H inh)
Cc1nn2c(CN(C(=O)c3cccs3)c3ccccc3)nnc2c2ccccc12	none (no result: T cruzi growth-1, GASC1 inh)
C[C@@H]1CN([C@@H](C)CO)C(=O)c2cc(NC(=O)Nc3ccc4c(c3)OCO4)ccc2O[C@@H]1CN(C)Cc1ccc(Cl)c(Cl)c1	T cruzi growth-1 inconclusive | T cruzi growth-2 97.5 | T cruzi growth-3 inactive | 3T3 cytotox 56.6 | 3T3 cytotox 2 89.6
CNC[C@H]1Oc2c(NS(C)(=O)=O)cccc2C(=O)N([C@H](C)CO)C[C@H]1C	none (no result: IDH1 R132H inh)
CCS(=O)(=O)N1CCC[C@@H]2CN3CCc4cc(OC)ccc4[C@@H]3C[C@@H]21	none (no result: T cruzi growth-1, GASC1 inh)

Screening results from PubChem BioAssay.
